Screens as filed in PubChem.
A selection: hits, their analogues and other compounds. The true share with any hit is near 4.8%.
HSF1 inhib: HSF1 inhibition; NIH3T3-HGL HSE-luciferase, MG132-induced, luminescence 8 h; active compounds read low; activity change, negative = inhibition, % at 7.5 µM (by protocol); hit rate 0.77% among 300,000; AID 2098;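 active means more than half of replicate wells show activity change below -50%, luminescence cut by over half; inconclusive means some wells, but at most half, below -50%; inactive means no replicate well below -50%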;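 further: luciferase reports HSF-1 transcriptional activity via heat shock element; 0% = median of DMSO wells and -100% = zero luminescence signal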
HSF1 activator: increases HSF-1 driven luciferase reporter signal; activation, % at 9 µM; NIH3T3-HGL HSF-1 luciferase reporter, MG132, 8 h; 100% = twice DMSO control signal; hit rate 1.7% among 300,000;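 active means mean replicate activation of at least 50% with a set share of replicates each reaching 50%; inconclusive means only one of those two conditions met; inactive means mean below 50% and too few replicates reaching it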;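 further: 0% = median of the neutral control wells and 100% = twice that signal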
Jurkat NFkB inh: inhibitors of the PMA/ionomycin-induced NF-kB reporter in Jurkat cells; PMA/ionomycin-induced NF-kB luciferase reporter, luminescence; inhibition, % at 4 µM; hit rate 0.53% among 330,000; in the data active means inhibition above about 50%
GPR7 antag: blocks human GPR7 receptor signaling. GPR7-expressing cells, fluorescence antagonist assay. inhibition, % at 4.4 µM. P48145. hit rate 1.1% among 290,000; in the data active means inhibition above about 16%, passing the limit was not always enough;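 further: cells stimulated with the agonist NPW; 0% = agonist with vehicle and 100% = vehicle without agonist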
Target sequence (P48145 whole entry, looked up): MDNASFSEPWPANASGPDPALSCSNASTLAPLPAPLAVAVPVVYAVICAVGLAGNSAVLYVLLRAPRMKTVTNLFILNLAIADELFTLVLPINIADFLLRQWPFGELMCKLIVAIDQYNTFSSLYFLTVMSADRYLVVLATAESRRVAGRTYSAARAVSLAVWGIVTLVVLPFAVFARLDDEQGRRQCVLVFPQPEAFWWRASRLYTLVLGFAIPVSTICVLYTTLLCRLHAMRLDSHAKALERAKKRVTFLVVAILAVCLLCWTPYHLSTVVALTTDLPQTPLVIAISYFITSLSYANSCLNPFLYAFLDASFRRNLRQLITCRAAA
697 NFkB inh: lowers PMA/ionomycin-induced NF-kB signal in 697 B cells | 697 B-cell NF-kB luciferase reporter, 16 h | inhibition, % at 4 µM | hit rate 0.33% among 330,000 | AID 435022; in the data active means inhibition above about 35%
T cruzi repl: T. cruzi replication inhibition | T. cruzi beta-gal in NIH3T3, luminescence, 90 h | inhibition, % (concentration not given with the values) | hit rate 1.4% among 300,000 | AID 1885;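 active means mean inhibition across valid replicates above about 55%, limit read from the data; inconclusive means mean below that limit but half or more replicates reach it; inactive means mean below it, under half of replicates reach it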;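 further: signal also drops with host cell toxicity which is not excluded here; 0% = plate median of DMSO wells and 100% = zero luminescence signal; higher percent means less beta-gal luminescence so fewer parasites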
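Incubation – ≥90 h infection period, 3 h prior cell attachment · System – NIH/3T3 fibroblasts plus reporter T. cruzi · Doses – compound pinned at 50 nL/well, DMSO · Read-out basis – percent inhibition of parasite-derived β-gal signal · Signal – luminescent β-galactosidase signal after 60 min lysis · Also added – 5000 T. cruzi trypomastigotes/well · Medium – Low-serum DMEM with 2% FBS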
Jurkat NFkB conf: inhibitors of the PMA/ionomycin-induced NF-kB reporter in Jurkat cells, retest | shares compounds with Jurkat NFkB inh | Jurkat NF-kB luciferase, 16 h | inhibition, % at 4 µM | hit rate 27% among 2,700 | AID 435020;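 active means inhibition reaching about 45% at 4 µM in either replicate, limit read from the data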;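 further: plate controls were PMA/ionomycin stimulated DMSO wells for no effect and unstimulated DMSO wells for full effect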
697 NFkB conf: inhibitors of the PMA/ionomycin-induced NF-kB reporter in 697 B cells, retest; 697 B-cell NF-kB luciferase, 16 h; hit rate 35% among 2,000; AID 449746; shares compounds with 697 NFkB inh; inhibition, % at 4 µM; in the data active means inhibition mostly above about 28%, no sharp cut-off; inactive means mostly below about 22%
* = called active by the depositor; i = inactive; ? = inconclusive; nt = no result shown.

SMILES	HSF1 inhib	HSF1 activator	Jurkat NFkB inh	GPR7 antag	697 NFkB inh	T cruzi repl	Jurkat NFkB conf	697 NFkB conf
CC(=O)Nc1ccc(NC(=O)c2ccccc2N(C)S(=O)(=O)c2ccc(C)cc2)cc1	-7	4	15	-16	9	12	nt	nt
O=C(Nc1ccc2c(c1)Cc1ccccc1-2)c1ccccc1F	22	45	-161	nt	-323	-5	-139	-202
Cc1cccc(C(=O)n2c(=S)nc3ccccn32)c1	-12	8	-132	0	-337	1	nt	-291
Cc1ccc(C(=O)N/N=C\c2ccc([N+](=O)[O-])s2)cn1	-4	-6	17	-3	15	?	nt	nt
CC(=O)Nc1cccc(-c2csc(Nc3ccc(C)cn3)n2)c1	35	67*	-201	-2	-347	-10	-88	-315
Cc1ccc(-c2csc(Nc3ccccn3)n2)cc1	11	33	-154	-7	-371	32	-9	-258
CC(C)CN(C(=O)C1CCC1)c1c(N)n(Cc2ccccc2)c(=O)[nH]c1=O	nt	nt	13	nt	-6	nt	nt	nt
COCCn1c(C)cc(C2=NNC(=NC3CC3)SC2)c1C	-64*	-67	75*	-9	68*	2	94*	65*
COC(=O)c1cc(NS(=O)(=O)c2ccc(N3CCOCC3)c(N)c2)cc(C(=O)OC)c1	-1	5	8	-3	-21	-5	nt	nt
CC(=Nc1ccc(C)cc1)c1sc2ccccc2c1O	20	31	-152	5	-387	41	-77	-144
COc1ccc(-c2noc(-c3ccccc3F)n2)cc1	8	32	-207	-8	-287	-3	-106	-234
O=C(Nc1ccc(Cl)cc1)Nc1cccc(C(=O)O)c1	-40	-43	76*	-6	53*	-6	44	32*
CC(NC(=S)NCc1ccc(F)cc1)C12CC3CC(CC(C3)C1)C2 (stereo not given)	3	2	-5	-12	7	26	nt	nt
COc1ccc(-c2ccc3ccccc3n2)cc1	1	39	-180	-9	-307	-10	-122	-286
COc1ccc(-c2csc(NC(CO)c3nc4ccccc4n3CCCO)n2)cc1 (stereo not given)	1	-17	1	nt	-11	-28	nt	nt
CC1CCN(c2nc3ccc(C(=O)O)cc3s2)CC1	-83*	-85	83*	-9	52*	-11	78*	42*
CCC1(c2ccc(F)cc2)NC(=O)N(CC(=O)Nc2ccc(-c3nc4ccc(C)cc4s3)cc2)C1=O (stereo not given)	-1	22	-186	3	-178	53	-82	nt
Cc1ccc(NC(=O)N2CCc3ccccc32)cc1C	15	51*	-180	-15	-406	-1	-151	-298
COc1ccc(-c2nc(NC(=O)c3n[nH]c(=O)c4ccccc34)sc2C)cc1	-5	5	-42	-6	i	7	nt	-52
CC(C)(C)C(=O)N1CCN(c2ccnc3cc(Cl)ccc23)CC1	-6	3	13	2	18	20	nt	nt
CCCc1ccc(-c2cc(C(=O)N3CCN(c4ccccn4)CC3)c3ccccc3n2)cc1	-20	-32	-40	-25	-257	29	nt	-138
c1ccc(-c2csc(Nc3ccccn3)n2)cc1	49	82*	-159	-12	-268	14	-74	-253
COc1cccc(-c2nc(-c3ccccc3)no2)c1	-2	20	-142	-7	-279	4	nt	-270
COc1ccc(C(=O)Nc2ccc3ccccc3n2)c(OC)c1OC	-29	-45	-134	-4	-435	-2	nt	-442
CCCCCNC(=O)c1ccc2c(=O)n(CC3CCCO3)c(=O)[nH]c2c1 (stereo not given)	-2	-1	99*	-1	104*	-7	44	60*
SMILES	HSF1 inhib	HSF1 activator	Jurkat NFkB inh	GPR7 antag	697 NFkB inh	T cruzi repl	Jurkat NFkB conf	697 NFkB conf
CCCCCc1ccc(OCCC[n+]2ccccc2)c(CCCCC)c1	-2	-1	63*	6	60*	75*	55*	57*
COc1ccccc1N(Cc1ccccc1)S(=O)(=O)c1cccc(C(=O)NC2CC(C)(C)NC(C)(C)C2)c1	0	-19	25	nt	4	53	nt	nt
CC(=O)Nc1ccc(NC(=O)COC(=O)c2ccccn2)cc1	-1	-4	-7	-7	6	10	nt	nt
O=C(Nc1ccccc1C(F)(F)F)c1cc2ccccc2o1	25	?	-152	-30	-189	-11	-81	nt
Cc1cc(C(=O)Nc2sc(C)c(-c3ccc(F)cc3)c2C(N)=O)no1	7	12	-192	-10	-294	22	-96	-204
COc1ccccc1-c1nc(-c2cccc(C)c2)no1	7	40	-212	-22	-284	15	-178	-258
COC(=O)c1c(-c2cccnc2)csc1NC(=O)c1cc(C)on1	19	34	-174	-15	-210	2	-90	nt
COc1ccc(CNC(=O)C[C@H]2C[C@H](C(=O)N3CCCCC3)[C@@]3(C)c4[nH]c5ccc(Cl)cc5c4CCN3C2=O)cc1OC	nt	nt	nt	nt	-1	nt	nt	nt
CCN(C(=O)CN1C(=O)NC(c2ccccc2)(c2ccc(C)c(C)c2)C1=O)C1CCS(=O)(=O)C1 (stereo not given)	nt	nt	3	nt	8	nt	nt	nt
O=C(Nc1nc2cc3c(cc2s1)OCCO3)c1cccs1	-19	-11	-183	-25	-474	0	-80	-428
Cc1ccc(C)c(NC(=O)c2ccc3ccccc3n2)c1	11	35	-177	15	-283	-3	-98	-189
COc1cc(OC)cc(-c2nc3cc(C)ccc3o2)c1	19	?	-151	-14	-175	-9	-72	nt
Cc1cc(Cl)c(S(=O)(=O)N2CCN(c3ccc(F)cc3)CC2)cc1OCC(=O)NC1CCCCC1	1	33	65*	6	98*	?	75*	92*
c1cc(-c2cc3cc(N4CCOCC4)ccc3o2)cs1	7	10	-158	nt	-289	-16	-84	-240
O=C(/C=C/Nc1ccc(F)cc1F)c1ccc(Br)cc1	22	36	-167	nt	-255	-14	-30	-62
Cc1ccc(Cn2ccsc2=NC(=O)CCl)cc1	nt	nt	78*	5	94*	nt	51*	98*
COc1ccc(C(=O)NN/C(=N/S(=O)(=O)c2ccc(C)cc2)c2ccccc2)cc1	18	26	-181	3	-192	0	-107	nt
CC(=O)c1ccc(NC(=O)Cn2cnc(S(=O)(=O)N3CCc4ccccc43)c2)cc1	-4	-5	3	-4	-7	-1	nt	nt
CC(C)Cc1nnc(NC(=O)c2ccc3c(c2)NC(=O)C(C)S3)s1 (stereo not given)	-3	7	4	nt	14	-9	nt	nt
